Screening data from PubChem BioAssay.
Only some compounds are listed: those with a hit (about 3.8% of all), similar ones and a draw of the others.
hERG protect: hERG rescue from dofetilide block, primary screen, cell-based, CHO-hERG, FluxOR thallium flux, dofetilide IC70 | activation (rescue from dofetilide block), less the hit threshold, % at 10 µM | dofetilide IC70 present | AID 1511, 2009 | Voltage-gated inwardly rectifying potassium channel KCNH2 (Homo sapiens), Q12809 | 0.51% of 310,000 active;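 active = activation above the mean of controls blocked by dofetilide plus 5 SD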;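 note: thallium influx through hERG after potassium depolarization seen as dye fluorescence rise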
KCNK3 inh: human KCNK3 channel inhibitors, primary screen, CHO cells, FluxOR thallium flux, B-score. Potassium channel subfamily K member 3 (Homo sapiens), O14649. FluxOR fluorescence; stronger effect = lower value. B-score at 10 µM. 0.84% of 340,000 active. AID 602410, 2012;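 active = B-score under library mean minus 4 SD, starting fluorescence ratio at most library mean plus 5 SD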;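 note: more negative B-score means stronger inhibition of thallium flux through KCNK3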
KCNK9 inh: KCNK9 potassium channel inhibitors, primary screen, HEK293 cells, thallium flux; B-score at 10 µM; 1.2% of 310,000 active; FluxOR thallium flux fluorescence; stronger effect = lower value;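 active = ratio B-score over 3 SD below the library mean, with starting fluorescence within 5 SD of its mean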;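 note: negative B-score means less thallium flux so channel inhibition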
Target sequence (Q9NPC2 whole entry, looked up): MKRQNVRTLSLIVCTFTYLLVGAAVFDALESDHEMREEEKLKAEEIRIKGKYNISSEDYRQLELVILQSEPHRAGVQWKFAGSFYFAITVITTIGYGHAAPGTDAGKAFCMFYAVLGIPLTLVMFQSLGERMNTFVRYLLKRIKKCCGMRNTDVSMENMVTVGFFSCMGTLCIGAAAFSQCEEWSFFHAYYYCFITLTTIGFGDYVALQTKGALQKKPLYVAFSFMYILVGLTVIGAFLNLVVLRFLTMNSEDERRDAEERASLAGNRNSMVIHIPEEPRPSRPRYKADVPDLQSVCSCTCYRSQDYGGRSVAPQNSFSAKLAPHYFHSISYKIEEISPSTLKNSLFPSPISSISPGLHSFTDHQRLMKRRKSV
KCNQ1 act: potentiators or activators of KCNQ1 channel, primary screen, cell-based, thallium flux, high-throughput | CHO-K1 KCNQ1, thallium flux FluxOR fluorescence; stronger effect = higher value | B-score at 10 µM | 0.35% of 310,000 active | AID 2648, 2010;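 active = fluorescence ratio B-score, a plate-corrected score, at least three library SD, with initial intensity B-score within 5 SD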
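Medium – assay buffer, equal DMSO in all wells · Material – CHO-K1 cell line with stable KCNQ1 potassium channel expression · Signal – kinetic FluxOR thallium fluorescence, 10-s 1-Hz baseline, 110-s post-stimulus read · Compound – single concentration per compound, DMSO matched to controls · Schedule – 37 °C overnight plating, 90-min dark dye load, 20-min compound pretreatment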
Kir21 inh: inhibitors of mouse Kir2.1 inward-rectifier potassium channel | 0.85% of 310,000 active | HEK293-Kir2.1, FluxOR thallium flux fluorescence; stronger effect = lower value | B-score at 10 µM | Inward rectifier potassium channel 2 (Mus musculus), P35561;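 active = fluorescence ratio B-score at or below minus 3 SD of library scores, with starting-brightness B-score within 2 SD, cut at about -4.2 in these data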;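 note: channel flux triggered by added potassium and thallium sulfate stimulus; B-score of peak minus minimum fluorescence over baseline after thallium stimulus; more negative B-score means stronger Kir2.1 block with less thallium influx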
KCNQ1 inh: inhibitors of human KCNQ1 channel, primary screen, cell-based, thallium flux, high-throughput; Potassium voltage-gated channel subfamily KQT member 1 (Homo sapiens), P51787; CHO-K1 KCNQ1, FluxOR thallium flux fluorescence; stronger effect = higher value; B-score at 10 µM; 1.3% of 310,000 active;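 active = compounds whose thallium flux B-score, printed positive for inhibition, exceeds three library SD while starting fluorescence stays within three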;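 note: channel opened by potassium depolarization with thallium stimulus after 20 min compound exposure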
KCNK9 inh conf: KCNK9 potassium channel inhibitors, confirmation, HEK293 cells, thallium flux, duplicate. shares compounds with KCNK9 inh. FluxOR thallium flux fluorescence. inhibition, % at 10 µM. 43% of 4,900 active. AID 492992, 2010;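 active = thallium signal inhibited by more than 5 SD of the compound-free buffer control wells, on both duplicate plates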
Kir2-1 spec: mouse Kir2.1 channel inhibition, confirmation, selectivity assay for KCNK9 modulator project, cell-based, HEK293, thallium flux | Kir2.1 cells, FluxOR thallium flux fluorescence | shares compounds with KCNK9 inh | 4% of 4,900 active | inhibition, % at 10 µM;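 active = thallium signal drop more than 5 SD beyond the mean of the no-compound control wells, seen in both duplicate plates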;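 note: signal is fluorescence rise after thallium addition divided by baseline fluorescence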
HEK293 Tl ctr: thallium flux in non-induced HEK293 cells, confirmation, counter-screen for KCNK9 inhibitor project, cell-based, second counter screen, non-induced KCNK9-HEK293; FluxOR thallium flux; shares compounds with KCNK9 inh; 40% of 4,900 active; inhibition, % at 10 µM;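 active = thallium signal drop beyond 5 SD of the untreated control mean, on both duplicate plates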
Hits are given with their value; n = inactive; x = no result given.

SMILES | hERG protect | KCNK3 inh | KCNK9 inh | KCNQ1 act | Kir21 inh | KCNQ1 inh | KCNK9 inh conf | Kir2-1 spec | HEK293 Tl ctr
CCOC(=O)C1=C(C)N=C2SC(CC)C(=O)N2C1c1cccc(F)c1 (centres undefined) | n | n | -12 | n | n | n | 36% | n | 34%
CCOC(=O)c1sc(NC(=O)CSc2nc(-c3ccco3)cc(C(F)(F)F)n2)c(C#N)c1C | n | n | n | n | n | n | x | x | x
CCOc1ccccc1NC(=O)c1nc(-c2ccccc2)oc1C | n | n | -12.2 | n | n | n | n | n | 25.0%
Cc1cc(Cl)ccc1OC(C)C(=O)Nc1ccc(S(=O)(=O)N2CCOCC2)cc1 (centres undefined) | n | n | n | n | n | n | x | x | x
COc1cccc(NC(=S)N/N=C2/CCCCc3ccccc32)c1 | n | n | n | 15 | n | n | n | n | n
O=C(CCl)N(C1CCCC1)C1CCS(=O)(=O)C1 (centres undefined) | n | n | n | n | n | n | x | x | x
Cc1cccc(OCCn2c(-c3ccco3)nc3ccccc32)c1 | n | n | -10.1 | n | n | n | 30.0% | n | 33.5%
O=[N+]([O-])c1ccc(COc2ccc(CN3CCCC3)cc2)cc1 | x | n | x | x | x | x | x | x | x
O=[N+]([O-])c1cc(CN2CCN(c3cccc(C(F)(F)F)c3)CC2)c2cccnc2c1O | n | n | n | n | n | n | n | n | n
CCOc1ccccc1N(CC(=O)N1CCCCCC1)S(C)(=O)=O | n | n | n | n | n | n | x | x | x
NS(=O)(=O)c1ccc(NC(=O)CCC(=O)c2ccc(Cl)s2)cc1 | n | n | n | n | n | n | x | x | x
CC1=C(C(=O)Nc2cc(C(=O)N(C)Cc3ccccc3)ccc2C)SCCO1 | n | n | n | n | n | n | x | x | x
Cc1noc(C)c1COc1cccc(C(=O)Nc2ccc3c(c2)OCO3)c1 | n | n | n | n | n | n | x | x | x
CCOc1ccc(C(=O)Nc2ccc(Cc3ccncc3)cc2)cc1Br | n | n | n | n | n | n | n | n | n
CCn1cc(C2=NC(C(C)C)CO2)c2ccccc21 (centres undefined) | n | n | n | n | n | n | n | n | n
O=S(=O)(c1cnc(Cl)c(Cl)c1)N1CCN(c2ncccn2)CC1 | n | n | n | n | n | n | x | x | x
Cc1csc2ncnc(N3CCN(C(=S)Nc4ccc(F)cc4F)CC3)c12 | n | n | n | n | n | n | x | x | x
O=[N+]([O-])c1ccc(Oc2c(F)c(F)nc(N3CCCC3)c2F)cc1 | n | n | n | n | n | 7 | n | n | n
CC1(C)Cc2cccc(C(=O)Nc3ccncc3)c2O1 | n | n | n | n | n | n | x | x | x
Cc1ccc(-c2ccc(SCC(=O)N3CCCc4ccccc43)nn2)cc1 | n | x | n | n | n | n | n | n | n
CCOC(=O)C1CCCN(C(=O)C2CCN(S(=O)(=O)c3c(C)noc3/C=C/c3ccccc3F)CC2)C1 (centres undefined) | n | n | n | n | n | n | x | x | x
C/C(=N\NC(=O)CC1N=C(Cc2ccccc2)NNC1=O)c1ccncc1 (centres undefined) | n | n | n | n | n | n | x | x | x
CC1CC(C)CN(S(=O)(=O)c2ccc(C(=O)N3CCN(c4ccccc4)CC3)cc2)C1 (centres undefined) | n | n | n | n | n | n | n | n | n
O=C(c1ccc2c3c(cccc13)CC2)C1CCCN(Cc2cccnc2)C1 (centres undefined) | n | n | n | n | n | n | n | n | n
CCOC(=O)C1CCCN(c2cc(=O)n(C3CCCCC3)c(=O)[nH]2)C1 (centres undefined) | n | n | n | n | n | n | x | x | x
SMILES | hERG protect | KCNK3 inh | KCNK9 inh | KCNQ1 act | Kir21 inh | KCNQ1 inh | KCNK9 inh conf | Kir2-1 spec | HEK293 Tl ctr
CCn1cc(C2=NC(CCSC)CO2)c2ccccc21 (centres undefined) | n | n | n | n | n | n | n | n | n
CCC(C)(C)C1CCc2c(sc(NC(=O)c3ccccc3C(=O)O)c2C#N)C1 (centres undefined) | 15.1 | n | n | 9 | n | n | n | n | n
Cc1cc(Cl)cc(C)c1OCCNCc1ccccc1 | n | n | n | n | n | n | x | x | x
CCOc1ccc(OCCOCCOc2ccccc2Cl)cc1 | n | n | n | n | n | n | n | n | n
COC(=O)C1=NN(C(=O)c2cccc(Br)c2)C(O)(c2ccc(Cl)cc2)C1 (centres undefined) | 59.5 | n | n | 82 | n | n | n | n | n
CC(=O)c1ccccc1OCC(O)CN1CCN(CCN2C(=O)c3cccc4cccc(c34)C2=O)CC1 (centres undefined) | n | n | n | n | n | n | x | x | x
Cc1c(C(=O)c2ccc(Cl)cc2Cl)cnc2cc3c(cc12)OCO3 | n | n | -16 | n | n | n | 62% | n | 30%
Cc1ccc(Cl)cc1NC(=O)Nc1c(C)n(C)n(-c2ccccc2)c1=O | n | n | n | n | n | n | x | x | x
CSCCC(C(=O)OCC(=O)c1ccc(C)c(C)c1)N1C(=O)c2cc(Cl)c(Cl)cc2C1=O (centres undefined) | n | n | n | n | n | n | n | n | n
CCN(CC)C(=O)CSc1nc2cc3c(cc2c(=O)n1CCCCCC(=O)NCc1ccc(OC)cc1)OCO3 | n | n | n | n | n | n | x | x | x
COc1ccccc1OCC(O)CNCc1ccc2c(c1)OCO2 (centres undefined) | n | n | n | n | n | n | x | x | x
CNC(=O)/C(C#N)=C/c1c(N2CCN(c3cccc(Cl)c3)CC2)nc2c(C)cccn2c1=O | n | n | n | n | n | n | x | x | x
CCOC(=O)c1c(-c2ccc(-c3ccccc3)cc2)csc1NC(=O)CNCCN(C)C | n | n | -10 | n | n | 6 | 57% | 32% | 29%
COc1ccc(S(=O)(=O)N2CCCCC2)cc1NC(=O)c1cncc(Br)c1 | x | n | x | x | x | x | x | x | x
